Data reported in ChEMBL document CHEMBL1148174, “Antihyperlipidemic effect of flavonoids from Pterocarpus marsupium” (1993).

How the values were obtained:
Type in all cases: functional
Rattus norvegicus [1] = experiment: Antihyperlipidemic activity in diet-induced hyperlipidemic rat model assessed as serum LDLC level at 40 mg/kg, po administered once daily in morning through gastric intubation for 14 days measured after 4 hrs of last dose
Procedure, shortened: (§1)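 Male Charles Foster albino rats (200–250 g) fed a hyperlipidemic diet. Compound suspended in 5% EtOH/saline, given by gastric intubation each morning for 14 days; controls got vehicle. Killed 4 h after the last dose, serum taken by cardiac puncture. TC by Abell method, TG by Gottfried–Rosenberg, HDL-C by kit. LDL-C and VLDL-C by Friedewald calculation. Atherogenic index = (TC−HDL-C)/HDL-C. Mean ± SEM, n=6, t-test.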

Rattus norvegicus [2] = experiment: Antihyperlipidemic activity in diet-induced hyperlipidemic rat model assessed as ratio of HDLC to serum total cholesterol level at 40 mg/kg, po administered once daily in morning through gastric intubation for 14 days measured after 4 hrs of last dose
Rattus norvegicus [3] = experiment: Antihyperlipidemic activity in diet-induced hyperlipidemic rat model assessed as serum HDLC level at 40 mg/kg, po administered once daily in morning through gastric intubation for 14 days measured after 4 hrs of last dose; procedure, shortened: as §1
Rattus norvegicus [4] = experiment: Antihyperlipidemic activity in diet-induced hyperlipidemic rat model assessed as serum total cholesterol level at 40 mg/kg, po administered once daily in morning through gastric intubation for 14 days measured after 4 hrs of last dose; procedure, shortened: as §1
Rattus norvegicus [5] = experiment: Antihyperlipidemic activity in diet-induced hyperlipidemic rat model assessed as serum triglyceride level at 40 mg/kg, po administered once daily in morning through gastric intubation for 14 days measured after 4 hrs of last dose; procedure, shortened: as §1
Rattus norvegicus [6] = experiment: Antihyperlipidemic activity in diet-induced hyperlipidemic rat model assessed as serum VLDLC level at 40 mg/kg, po administered once daily in morning through gastric intubation for 14 days measured after 4 hrs of last dose; procedure, shortened: as §1
Rattus norvegicus [7] = experiment: Antihyperlipidemic activity in Triton-induced hyperlipidemic rat model assessed as serum total cholesterol level at 75 mg/kg, po administered for 2 days through gastric intubation immediately and 20 hrs after triton challenge measured after 4 hrs of last dose
Procedure, shortened: (§2)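 Male Charles Foster albino rats (200–250 g), fasted 24 h, given Triton 400 mg/kg ip in saline. Compound given orally by gastric intubation right after Triton and again 20 h later. Killed by decapitation 4 h after the second dose. Serum separated and stored at −20°. Total cholesterol by Abell method, triglycerides by Gottfried–Rosenberg, total lipid by Frings–Dunn. Mean ± SEM, n=6, Student's t-test versus control.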

Rattus norvegicus [8] = experiment: Antihyperlipidemic activity in diet-induced hyperlipidemic rat model assessed as atherogenic index at 40 mg/kg, po administered once daily in morning through gastric intubation for 14 days measured after 4 hrs of last dose; procedure, shortened: as §1
Rattus norvegicus [9] = experiment: Antihyperlipidemic activity in Triton-induced hyperlipidemic rat model assessed as serum triglyceride level at 75 mg/kg, po administered for 2 days through gastric intubation immediately and 20 hrs after triton challenge measured after 4 hrs of last dose; procedure, shortened: as §2
Rattus norvegicus [10] = experiment: Antihyperlipidemic activity in Triton-induced hyperlipidemic rat model assessed as serum total lipid level at 75 mg/kg, po administered for 2 days through gastric intubation immediately and 20 hrs after triton challenge measured after 4 hrs of last dose; procedure, shortened: as §2

COc1cc(O)cc2c1C(=O)C(O)(Cc1ccc(O)cc1)O2 (stereo unspecified) [CARPUSIN]
Activity (Rattus norvegicus [1]): 292.8 mg/dL
Ratio (Rattus norvegicus [2]): 0.09
Activity (Rattus norvegicus [3]): 32 mg/dL
Activity (Rattus norvegicus [4]): 350.6 mg/dL
Activity (Rattus norvegicus [5]): 190 mg/dL
Activity (Rattus norvegicus [6]): 41.1 mg/dL

O=C1C[C@@H](c2ccc(O)cc2)Oc2cc(O)ccc21 [LIQUIRTIGENIN]
Activity (Rattus norvegicus [7]): 406.7 mg%
Activity (Rattus norvegicus [1]): 245.7 mg/dL
AI (Rattus norvegicus [8]): 7.5
Ratio (Rattus norvegicus [2]): 0.11
Activity (Rattus norvegicus [9]): 572.9 mg%
Activity (Rattus norvegicus [3]): 38.01 mg/dL
Activity (Rattus norvegicus [4]): 323.2 mg/dL
Activity (Rattus norvegicus [10]): 837.3 mg%
Activity (Rattus norvegicus [5]): 198.1 mg/dL
Activity (Rattus norvegicus [6]): 39.6 mg/dL
